Each structure is given as a SMILES string. Activity calls are given as the source filed them.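 How the source made its calls: active means inhibition of the reporter signal above 10%; inactive means the rest.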

In the assay the test system is GAL4DBD-VP16 transactivation domain fusion (Human herpesvirus 1 VP16). Nature of the assay: suppression of VP16-driven UAS luciferase – cell-based, luminescence, HEK293T, powder samples, counter-screen for LRH1 inverse agonist project, confirmation (AID 488775). The following applies: HEK293T GAL4-VP16 UAS-luciferase reporter, 18-24 h; at 5 µM; hits give high values. The method in brief:
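assay system = HEK293T cells with GAL4–VP16 fusion and UAS-luciferase reporter | compound = one dose, 5 µM nominal | signal = luminescence from luciferase | read-out = percent inhibition from averaged fold change relative to DMSO vehicle wells | control set = DMSO vehicle-treated cells as reference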
Turning to `O=c1cc(N2CCN(CCN3CCOCC3)CC2)[nH]c(=O)n1C1CCCCC1`, the inhibition (as a rule, the relative decrease from the control value, in per cent) is 26%.

On to `O=C(c1ccccc1)N1CCN(c2cc(=O)n(C3CCCCC3)c(=O)[nH]2)CC1`, for which the inhibition was 8% (inactive).

Consider `O=c1cc(N2CCN(c3ccc(F)cc3)CC2)[nH]c(=O)n1C1CCCCC1`, for which the inhibition is -9% (inactive).

In the case of `O=c1cc(N2CCN(c3ncccc3C(F)(F)F)CC2)[nH]c(=O)n1C1CCCCC1`, the inhibition is 13%.

Turning to `O=c1cc(N2CCN(c3ccccc3)CC2)[nH]c(=O)n1C1CCCCC1`, the inhibition is -16% (inactive).

For the compound `O=C(c1ccco1)N1CCN(c2cc(=O)n(C3CCCCC3)c(=O)[nH]2)CC1`, the inhibition is 17%.

`O=c1cc(N2CCc3ccccc32)[nH]c(=O)n1C1CCCCC1`: the inhibition is -11% (inactive).

As to `Cc1ccc(Cl)cc1N1CCN(c2cc(=O)n(C3CCCCC3)c(=O)[nH]2)CC1`, the inhibition was 0% (inactive).

For `O=c1cc(N2CCOCC2)[nH]c(=O)n1C1CCCCC1`, the inhibition was 9% (inactive).

Regarding `O=c1cc(N2CCN(c3cccc(Cl)c3)CC2)[nH]c(=O)[nH]1`, the inhibition is 3% (inactive).

With `O=c1cc(N2CCN(Cc3ccc4c(c3)OCO4)CC2)[nH]c(=O)n1C1CCCCC1`, the inhibition is -5% (inactive).

For `O=c1cc(N2CCN(c3ccccc3C(F)(F)F)CC2)[nH]c(=O)n1C1CCCCC1`, the inhibition is 14%.

Regarding `O=c1cc(N2CCN(c3cccc(Cl)c3Cl)CC2)[nH]c(=O)n1C1CCCCC1`, the inhibition was -5% (inactive).

As to `CC(C)Cn1c(=O)cc(N2CCN(c3cccc(C(F)(F)F)c3)CC2)[nH]c1=O`, the inhibition was 8% (inactive).

`O=c1cc(N2CCN(Cc3ccc(Cl)cc3)CC2)[nH]c(=O)n1C1CCCCC1`: the inhibition was -4% (inactive).

Regarding `CCn1c(=O)cc(N2CCN(Cc3ccccc3)CC2)[nH]c1=O`, the inhibition is -10% (inactive).

For `O=c1cc(N2CCN(c3ccc(C(F)(F)F)cc3)CC2)[nH]c(=O)n1C1CCCCC1`, the inhibition was -5% (inactive).

Turning to `O=c1cc(N2CCN(c3cccc(Cl)c3)CC2)[nH]c(=O)n1C1CCCCC1`, the inhibition is 1% (inactive).

On to `O=c1cc(N2CCN(c3cccc(C(F)(F)F)c3)CC2)n(Cc2ccccc2)c(=O)n1C1CCCCC1`, for which the inhibition is -1% (inactive).

Regarding `COC(=O)C1CCN(c2cc(=O)n(C3CCCCC3)c(=O)[nH]2)CC1`, the inhibition was -12% (inactive).

As for `O=c1cc(N2CCN(c3ncccc3Cl)CC2)[nH]c(=O)n1C1CCCCC1`, the inhibition is 16%.

With `CCn1c(=O)cc(N2CCN(c3ccc(F)cc3)CC2)[nH]c1=O`, the inhibition is -7% (inactive).

As for `CCn1c(=O)cc(N2CCN(c3ccccc3)CC2)[nH]c1=O`, the inhibition was -7% (inactive).

Take `C=CCN1CCN(c2cc(=O)n(C3CCCCC3)c(=O)[nH]2)CC1`: the inhibition was -48% (inactive).

On to `CC1CCN(c2cc(=O)n(Cc3ccc(F)cc3)c(=O)[nH]2)CC1`, for which the inhibition was -7% (inactive).

As for `COc1ccc(N2CCN(c3cc(=O)n(C4CCCCC4)c(=O)[nH]3)CC2)cc1`, the inhibition was 1% (inactive).

Turning to `CC1CCN(c2cc(=O)n(C3CCCCC3)c(=O)[nH]2)CC1`, the inhibition was 6% (inactive).

For the compound `O=c1cc(N2CCN(c3cccc(Br)c3)CC2)[nH]c(=O)n1C1CCCCC1`, the inhibition was -4% (inactive).

Take `O=c1cc(N2CCCC2)[nH]c(=O)n1C1CCCCC1`: the inhibition was -6% (inactive).

As for `O=c1cc(N2CCN(c3nccc4occc34)CC2)[nH]c(=O)n1C1CCCCC1`, the inhibition was -4% (inactive).

As for `O=c1cc(N2CCN(c3cccc(C(F)(F)F)c3)CC2)[nH]c(=O)n1-c1ccccc1`, the inhibition is -3% (inactive).

Regarding `CCn1c(=O)cc(N2CCN(c3cccc(Cl)c3)CC2)[nH]c1=O`, the inhibition was 5% (inactive).

Regarding `CCn1c(=O)cc(N2CCN(c3cccc(C(F)(F)F)c3)CC2)[nH]c1=O`, the inhibition is 1% (inactive).

As for `CCOC(=O)N1CCN(c2cc(=O)n(C3CCCCC3)c(=O)[nH]2)CC1`, the inhibition was -6% (inactive).

Consider `O=c1cc(N2CCN(c3ccnc4cc(Cl)ccc34)CC2)[nH]c(=O)n1C1CCCCC1`, for which the inhibition was 7% (inactive).

Take `O=c1cc(N2CCCCC2)[nH]c(=O)n1C1CCCCC1`: the inhibition is 0% (inactive).

For `O=c1cc(N2CCN(c3nc(-c4ccccc4)ns3)CC2)[nH]c(=O)n1C1CCCCC1`, the inhibition is -27% (inactive).

Regarding `O=c1cc(N2CCN(c3cccc(C(F)(F)F)n3)CC2)[nH]c(=O)n1C1CCCCC1`, the inhibition is 3% (inactive).

Regarding `N#CCn1c(N2CCN(c3cccc(C(F)(F)F)c3)CC2)cc(=O)n(C2CCCCC2)c1=O`, the inhibition was 2% (inactive).

With `O=c1cc(N2CCN(c3ccccc3)CC2)[nH]c(=O)n1Cc1ccc(F)cc1`, the inhibition was -5% (inactive).

With `O=c1cc(N2CCN(c3ccccc3Cl)CC2)[nH]c(=O)n1C1CCCCC1`, the inhibition was 1% (inactive).

As for `Cn1c(=O)cc(N2CCN(c3ccc(F)cc3)CC2)[nH]c1=O`, the inhibition is -13% (inactive).

For `O=c1cc(N2CCN(c3cccc(C(F)(F)F)c3)CC2)[nH]c(=O)n1Cc1ccccc1`, the inhibition was 6% (inactive).

Consider `O=c1cc(N2CCN(c3cccc(C(F)(F)F)c3)CC2)[nH]c(=O)n1C1CCCCC1`, for which the inhibition is -6% (inactive).

Regarding `O=c1cc(N2CCN(C(c3ccccc3)c3ccccc3)CC2)[nH]c(=O)n1C1CCCCC1`, the inhibition was 11% (inactive).

On to `O=c1cc(N2CCN(c3cc(C(F)(F)F)ccn3)CC2)[nH]c(=O)n1C1CCCCC1`, for which the inhibition was -12% (inactive).

Consider `C=CCn1c(N2CCN(c3cccc(C(F)(F)F)c3)CC2)cc(=O)n(C2CCCCC2)c1=O`, for which the inhibition is 20%.

As to `CCn1c(=O)cc(N2CCN(C(=O)c3ccco3)CC2)[nH]c1=O`, the inhibition is 0% (inactive).

In the case of `O=c1cc(N2CCC(Cc3ccccc3)CC2)[nH]c(=O)n1C1CCCCC1`, the inhibition was 26%.

On to `O=c1cc(N2CCN(C3CCCCC3)CC2)[nH]c(=O)n1C1CCCCC1`, for which the inhibition is 0% (inactive).

Turning to `CCN1CCN(c2cc(=O)n(C3CCCCC3)c(=O)[nH]2)CC1`, the inhibition is 0% (inactive).

As to `O=c1cc(N2CCN(c3ccc(F)cc3F)CC2)[nH]c(=O)n1C1CCCCC1`, the inhibition was 26%.

Consider `Cn1c(=O)cc(N2CCN(c3cccc(Cl)c3)CC2)[nH]c1=O`, for which the inhibition is -1% (inactive).

Take `Cc1cc(C)cc(N2CCN(c3cc(=O)n(C4CCCCC4)c(=O)[nH]3)CC2)c1`: the inhibition was -6% (inactive).

As for `O=c1cc(N2CCN(c3cc(Cl)cc(Cl)c3)CC2)[nH]c(=O)n1C1CCCCC1`, the inhibition is 1% (inactive).

Consider `Cc1ccc(C)n1CCN1CCN(c2cc(=O)n(C3CCCCC3)c(=O)[nH]2)CC1`, for which the inhibition is 17%.

In the case of `O=c1cc(N2CCN(c3ccccn3)CC2)[nH]c(=O)n1C1CCCCC1`, the inhibition was -8% (inactive).

Turning to `C=CCn1c(=O)cc(N2CCN(c3cccc(C(F)(F)F)c3)CC2)[nH]c1=O`, the inhibition was 1% (inactive).

On to `O=c1cc(N2CCN(c3cccc(Cl)n3)CC2)[nH]c(=O)n1C1CCCCC1`, for which the inhibition was -7% (inactive).

Source of the values: PubChem BioAssay AID488775 (The Scripps Research Institute Molecular Screening Center, 2010).
